The subject of one data set is MCF7. As to the kind of experiment: Antiproliferative activity against human MCF7 cells after 24 hrs by MTT assay. The data set is classed as functional, cell-based. To be noted: MCF7, 24 h. The essentials:
(§1)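 Cells from ATCC, subcultured by an earlier reported method, then exposed to 5-fold serial dilutions in triplicate for 24 h. Cells were washed with PBS, given MTT for 2 h, then dissolved in DMSO. Absorbance read at 570 nm.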

Another data set has as its system T47D. As to the kind of experiment: Antiproliferative activity against human T47D cells after 24 hrs by MTT assay. The data set is classed as functional, cell-based. The essentials:
as §1

A further data set has as its target T1, Estrogen receptor (Homo sapiens, UniProt P03372).
T1 sequence (P03372 whole entry): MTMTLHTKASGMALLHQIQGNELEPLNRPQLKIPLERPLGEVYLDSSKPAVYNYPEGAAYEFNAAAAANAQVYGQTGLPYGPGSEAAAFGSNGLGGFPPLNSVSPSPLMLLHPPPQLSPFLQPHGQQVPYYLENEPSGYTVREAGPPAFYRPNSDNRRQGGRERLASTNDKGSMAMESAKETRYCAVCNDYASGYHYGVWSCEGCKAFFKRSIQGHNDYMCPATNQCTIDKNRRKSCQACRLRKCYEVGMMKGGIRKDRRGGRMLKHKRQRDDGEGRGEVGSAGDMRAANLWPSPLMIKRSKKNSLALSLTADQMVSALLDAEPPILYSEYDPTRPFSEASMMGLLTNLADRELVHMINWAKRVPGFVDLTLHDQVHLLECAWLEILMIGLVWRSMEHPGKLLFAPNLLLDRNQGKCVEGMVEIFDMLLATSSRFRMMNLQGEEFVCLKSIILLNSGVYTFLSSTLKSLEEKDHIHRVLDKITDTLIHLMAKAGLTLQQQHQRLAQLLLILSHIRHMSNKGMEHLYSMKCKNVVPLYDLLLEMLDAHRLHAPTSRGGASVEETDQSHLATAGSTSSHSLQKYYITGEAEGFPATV
As to the kind of experiment: Inhibition of estrogen receptor-alpha (unknown origin) by ELISA. A general note: ELISA stands for enzyme-linked immunosorbent assay.

Data set [1] has as its system Mus musculus. As to the kind of experiment: Decrease in ER-alpha protein expression in tumors of Swiss albino mouse mouse implanted with mouse EAC cells at 5 mg/mouse, ip dosed once weekly starting 5 days after inoculation by immunohistochemical analysis relative to control. The arrangement: scale not given: the % may be the effect or the level left. The data set is classed as functional. The essentials:
(§2)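 Tumors from the EAC mouse model after 15 days of treatment were stained by avidin-biotin immunoperoxidase using an anti-ER-α monoclonal antibody (1:100 in PBS), detected with DAB and counterstained with Mayer's hematoxylin. A section without primary antibody served as negative control. Percentage of positive cells estimated in 10 random fields per section per animal. Mean ± SD, n=10.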

Data set [2] deals with Mus musculus. The experiment in a line: Decrease in ER-alpha protein expression in tumors of Swiss albino mouse mouse implanted with mouse EAC cells at 10 mg/mouse, ip dosed once weekly starting 5 days after inoculation by immunohistochemical analysis relative to control. The format is functional. The arrangement: scale not given: the % may be the effect or the level left. Put shortly: as §2

For data set [3], the system named is Ehrlich. The experiment in a line: Antitumor activity against mouse EAC cells implanted in Swiss albino mouse assessed as reduction in tumor volume at 10 mg/mouse, ip starting 5 days after inoculation dosed once weekly and measured on 15 days of treatment relative to fulvestrant. The data set is classed as functional, organism-based. Put shortly: (§3)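 Female Swiss albino mice received EAC cells from donor ascitic fluid (~12.5 × 10^6/mL in sterile saline, 0.2 mL) i.m. into the left thigh. Treatment began at a palpable mass of ~100 mm3, given i.p. once weekly in 10% Tween 80 against vehicle and fulvestrant 5 mg/mouse controls. Caliper tumor volume = L × H² × 0.52. Mean ± SD, n=10, one-way ANOVA with Tukey-Kramer.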

The subject of data set [4] is Ehrlich. The experiment in a line: Antitumor activity against mouse EAC cells implanted in Swiss albino mouse assessed as focal necrotic areas in deeper parts of tumor mass at 10 mg/mouse, ip dosed once weekly starting 5 days after inoculation by hematoxylin and eosin staining-based assay. The format is functional, organism-based. Put shortly: (§4)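 EAC solid tumors in female Swiss albino mice, with weekly i.p. treatment in 10% Tween 80 against vehicle and fulvestrant controls. Tumors were collected on day 15, formalin-fixed, paraffin-embedded and stained with H&E. Necrotic index scored in 10 random fields per section per animal. n=10, one-way ANOVA with Tukey-Kramer.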

Data set [5] concerns Mus musculus. The experiment in a line: Decrease in ER-alpha protein expression in tumors of Swiss albino mouse mouse implanted with mouse EAC cells at 5 mg/mouse, ip dosed once weekly starting 5 days after inoculation by immunohistochemical analysis relative to fulvestrant. The format is functional. The arrangement: scale not given: the % may be the effect or the level left. Put shortly:
as §2

Data set [6] is described as follows: Acute toxicity in Swiss albino mouse assessed induction of mortality at 10 mg/mouse, ip dosed once weekly. The data set is classed as organism-based. Particulars: in vivo. The essentials: (§5)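 Normal female-strain-unspecified mice got a single i.p. dose of 10 mg/mouse. They were watched for 7 days for short-term acute toxic signs, behavioural changes and mortality.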

The nature of data set [7]: Acute toxicity in Swiss albino mouse assessed induction of toxic signs at 10 mg/mouse, ip dosed once weekly. To be noted: in vivo. The format is organism-based. Put shortly:
as §5

Data set [8] deals with Ehrlich. The experiment in a line: Antitumor activity against mouse EAC cells implanted in Swiss albino mouse assessed as induction of necrosis at 5 mg/mouse, ip dosed once weekly starting 5 days after inoculation by hematoxylin and eosin staining-based assay. The data set is classed as functional, organism-based. The essentials: as §4
For data set [9], the system named is Ehrlich. The experiment in a line: Antitumor activity against mouse EAC cells implanted in Swiss albino mouse assessed as viable cell area in deeper parts of tumor mass at 10 mg/mouse, ip dosed once weekly starting 5 days after inoculation by hematoxylin and eosin staining-based assay. The format is functional, organism-based. The essentials:
as §4

Data set [10] relates to Ehrlich. As to the kind of experiment: Antitumor activity against mouse EAC cells implanted in Swiss albino mouse assessed as reduction in tumor size at 5 to 10 mg/mouse, ip dosed once weekly starting 5 days after inoculation and measured 9 and 12 days of treatment relative to fulvestrant. The data set is classed as functional, organism-based. Put shortly:
as §3

In data set [11] the test system is Mus musculus. As to the kind of experiment: Decrease in ER-alpha protein expression in tumors of Swiss albino mouse mouse implanted with mouse EAC cells at 10 mg/mouse, ip dosed once weekly starting 5 days after inoculation by immunohistochemical analysis relative to fulvestrant. The arrangement: scale not given: the % may be the effect or the level left. The format is functional. The essentials:
as §2

Data set [12] is described as follows: Acute toxicity in Swiss albino mouse implanted with mouse EAC cells assessed effect on body weight at 5 to 10 mg/mouse, ip dosed once weekly starting 5 days after inoculation and measured up to 20 days after inoculation. The data set is classed as organism-based. To be noted: in vivo. The essentials: (§6)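 Female Swiss albino mice were given EAC cells from donor ascitic fluid, diluted in sterile saline to ~12.5 × 10^6/mL, 0.2 mL i.m. into the left thigh. Once-weekly i.p. dosing in 10% Tween 80 began at a palpable ~100 mm3 mass; controls got vehicle. Tumour volume (caliper, L × H² × 0.52) and body weight were taken over 15 days; n=10, mean ± SD, ANOVA/Tukey-Kramer.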

Data set [13] can be described thus: Acute toxicity in Swiss albino mouse assessed induction of behavioural changes at 10 mg/mouse, ip dosed once weekly. The format is organism-based. Particulars: in vivo. Put shortly: as §5
Data set [14] has as its system Ehrlich. The experiment in a line: Antitumor activity against mouse EAC cells implanted in Swiss albino mouse assessed as reduction in tumor size at 5 mg/mouse, ip dosed once weekly starting 5 days after inoculation. The format is functional, organism-based. Put shortly:
as §6

Data set [15] concerns Ehrlich. The experiment in a line: Antitumor activity against mouse EAC cells implanted in Swiss albino mouse assessed as reduction in viable tumor cell area in outer zone of tumor mass at 10 mg/mouse, ip dosed once weekly starting 5 days after inoculation by hematoxylin and eosin staining-based assay. The data set is classed as functional, organism-based. The essentials:
as §4

The subject of data set [16] is Ehrlich. As to the kind of experiment: Antitumor activity against mouse EAC cells implanted in Swiss albino mouse assessed as reduction in tumor volume at 5 mg/mouse, ip dosed once weekly starting 5 days after inoculation and measured on 15 days of treatment relative to fulvestrant. The format is functional, organism-based. The essentials:
as §3

Data set [17] concerns Ehrlich. The experiment in a line: Antitumor activity against mouse EAC cells implanted in Swiss albino mouse assessed as increase in necrotic areas in outer zone of tumor mass at 10 mg/mouse, ip dosed once weekly starting 5 days after inoculation by hematoxylin and eosin staining-based assay. The data set is classed as functional, organism-based. Put shortly:
as §4

Data set [18] concerns Ehrlich. The experiment in a line: Antitumor activity against mouse EAC cells implanted in Swiss albino mouse assessed as induction of tumor degeneration in outer zone of tumor mass at 10 mg/mouse, ip dosed once weekly starting 5 days after inoculation by hematoxylin and eosin staining-based assay. The data set is classed as functional, organism-based. The essentials:
as §4

Structures are written as SMILES. Activity calls are given as the source filed them. The rule behind the calls is not given here.

`O=C(Nc1ccc2cc[nH]c2c1)c1ccc(F)cc1`: the IC50 (commonly the midpoint of a concentration-inhibition curve) in the data set with MCF7 was 45.9 µM; with T47D, 35.1 µM; against Estrogen receptor, 0.0695 µM.

As to `O=C(Nc1ccc2cc[nH]c2c1)c1ccc(Br)cc1`, the IC50 came to 38.1 µM in the data set on MCF7, 63.7 µM with T47D and 0.00471 µM on Estrogen receptor.

For `N#Cc1ccc(C(=O)Nc2ccc3cc[nH]c3c2)cc1`, the figures for the IC50 in the data set with MCF7, with T47D and against Estrogen receptor were 33.6 µM, 35.8 µM and 0.0024 µM, respectively.

Regarding `O=S(=O)(Nc1ccc2cc[nH]c2c1)c1ccc(F)cc1`, the Activity in the data set on Mus musculus [1] is recorded as 58.24%; in the data set on Mus musculus [2], 37.65%; in the data set with Mus musculus [5], 50%; in data set [6], “Non-Toxic”; in [7], “Non-Toxic”; in the data set with Mus musculus [11], 25.35%. Also, the Activity entry in data set [12] and in data set [13] was “Non-Toxic” throughout. The IC50 in the data set with MCF7 worked out at 30.9 µM; in the data set with T47D, 33 µM; on Estrogen receptor, 0.00331 µM. For the same compound, the outcome in the data set with Ehrlich [3], in the data set on Ehrlich [4], with Ehrlich [9] and in the data set on Ehrlich [10] was Active. Also, in the data set on Ehrlich [8], the result was inactive.

As to `O=S(=O)(Nc1ccc2cc[nH]c2c1)c1ccc(Cl)cc1`, the figures for the half-maximal inhibitory concentration (IC50) with MCF7, with T47D and on Estrogen receptor were 54 µM, 46.2 µM and 0.0444 µM, respectively.

For `Cc1ccc(S(=O)(=O)Nc2ccc3cc[nH]c3c2)cc1`, the IC50 worked out at 37.2 µM in the data set on MCF7, 57.1 µM in the data set on T47D and 0.205 µM at Estrogen receptor.

On to `C[C@]12CC[C@@H]3c4ccc(O)cc4C[C@@H](CCCCCCCCC[S+]([O-])CCCC(F)(F)C(F)(F)F)[C@H]3[C@@H]1CC[C@@H]2O` (some centres undefined), for which the outcome in the data set with Ehrlich [14] was Active.

Consider `O=C(Nc1ccc2cc[nH]c2c1)c1cccc(C(F)(F)F)c1`, for which the Activity in the data set on Mus musculus [1] is given as 64.71%; with Mus musculus [2] it was 35.3%; in the data set on Mus musculus [5], 57.75%; in [6] it was “Non-Toxic”; in data set [7] it was “Non-Toxic”; with Mus musculus [11] it was 22.54%. The Activity entry in data set [12] and in data set [13] was “Non-Toxic” each time. In addition, the results for the IC50 with MCF7, with T47D and against Estrogen receptor were 30.6 µM, 28.2 µM and 0.00176 µM, respectively. In addition, the result in the data set on Ehrlich [15], with Ehrlich [16], in the data set on Ehrlich [10], with Ehrlich [17] and in the data set with Ehrlich [18] was Active.

On to `O=C(Nc1ccc2cc[nH]c2c1)c1ccc(C(F)(F)F)cc1`, for which the IC50 with MCF7 worked out at 63.4 µM; with T47D, 51.3 µM; against Estrogen receptor it was 0.00815 µM.

`CC/C(=C(\c1ccccc1)c1ccc(OCCN(C)C)cc1)c1ccccc1` [TAMOXIFEN]: the results for the IC50 in the data set on MCF7 and in the data set with T47D were 42.4 µM and 34.4 µM, respectively.

In the case of `O=S(=O)(Nc1ccc2cc[nH]c2c1)c1ccc(Br)cc1`, the IC50 in the data set with MCF7 was 37.8 µM; in the data set with T47D, 40.1 µM; on Estrogen receptor, 0.0227 µM.

As for `COc1ccc(S(=O)(=O)Nc2ccc3cc[nH]c3c2)cc1`, the IC50 is 57.2 µM in the data set on MCF7, 45 µM with T47D and 0.00753 µM on Estrogen receptor.

The values are drawn from ChEMBL document CHEMBL4400529, “Structure-based drug design, synthesis, In vitro, and In vivo biological evaluation of indole-based biomimetic analogs targeting estrogen receptor-α inhibition” (Eur J Med Chem, 2019).
